Results as given in PMC8526916 (International Journal for Parasitology: Drugs and Drug …, 2021).

Columns and labels:
[1] = mice; ref Vidadala et al., 2016; cited from earlier work
[2] = Plasma protein binding by equilibrium dialysis, mouse plasma; type: in vitro ADME; conditions: 5 μM
In short: (§1)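 Test compound in DMSO was spiked into plasma at 5 μM; an aliquot of spiked plasma served as the 100% recovery standard. Samples were matrix-matched, extracted in 80% acetonitrile with internal standard and quantified by UPLC-MS/MS. Fraction bound = bound/(unbound + bound), corrected for matrix dilution.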

Nc-Spain7 isolate = conditions: in vitro, ref Winzer et al., 2015; cited from earlier work
Neospora caninum = assay: qPCR parasite burden in placentomes and foetal brain; type: in vivo; conditions: aborted sheep
In short: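 DNA was extracted by paramagnetic-particle capture from 50–100 mg of foetal brain (three replicates each) and six placental samples per dam. Samples were screened by nested Nc5-PCR (337 bp product), with 10, 1 and 0.1 tachyzoite-equivalent controls in 100 ng sheep DNA and an uninfected-group negative. PCR-positive samples were quantified by real-time PCR; burdens compared by Mann–Whitney test.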

[3] = test system: N. caninum soluble antigens; assay: In-house indirect ELISA, IgG against N. caninum soluble antigens in dams; type: in vivo, sheep
In short: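 Dam sera were collected before infection, at 3, 5, 7 and 10 days pi, then weekly. Plates were coated with soluble N. caninum antigen and blocked; sera were diluted 1:100 in 1% BSA in PBS with 0.05% Tween 20. Detection used HRP anti-goat/sheep IgG (1:20000) with ABTS, stopped with 0.3 M oxalic acid, read at OD405 and expressed as RIPC. Analysis: repeated-measures two-way ANOVA to day 28 pi, one-way ANOVA after.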

[4] = Safety monitoring of treated pregnant sheep; type: in vivo
In short: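 Infected pregnant ewes received test compound orally at 100 mg/kg, 5 doses every other day from 48 h pi; uninfected controls received vehicle. A veterinarian observed animals daily for faecal consistency, blood in faeces and behavioural changes. Rectal temperature was taken daily to day 14 pi, then weekly; >40 °C counted as fever.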

[5] = ref Schaefer et al., 2016; cited from earlier work
[6] = pregnant sheep; ref Sánchez-Sánchez et al., 2019; cited from earlier work
NcSAG1 = assay: Commercial TgSAG1 ELISA, anti-NcSAG1 IgG in dams; type: in vivo, sheep; conditions: days 21 (P < 0.01) and 42 pi (P < 0.05)
[7] = Plasma protein binding by equilibrium dialysis, dog plasma; type: in vitro ADME; conditions: 5 μM
In short: as §1

[8] = Plasma protein binding by equilibrium dialysis, human plasma; type: in vitro ADME; conditions: 5 μM
In short: as §1

IFNγ = assay: Peripheral blood cell stimulation assay, IFNγ production; type: in vivo, sheep
In short: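 Heparinized jugular blood from dams was sampled before infection, at 3, 5, 7 and 10 days pi, then weekly. Blood was cultured with soluble N. caninum antigen or ConA for 24 h at 37 °C, 5% CO2, and IFNγ measured in supernatants by enzyme immunoassay. Analysis: repeated-measures two-way ANOVA to day 28 pi, one-way ANOVA afterwards; mean ± S.D.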

[9] = Plasma protein binding by equilibrium dialysis, rat plasma; type: in vitro ADME; conditions: 5 μM
In short: as §1

BKI-1294 plasma exposure = type: in vivo, sheep; conditions: G1
In short: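 Rasa Aragonesa ewes (12 months, seronegative), challenged i.v. with Nc-Spain7 tachyzoites. From 48 h pi, test compound was given orally by oro-ruminal probe at 100 mg/kg, 5 doses every other day. Heparinized blood was sampled at set times and plasma analysed by LC-MS/MS. Troughs were taken 48 h after each dose; values are mean ± S.D.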

[10] = test system: Neospora caninum Nc-Spain7 tachyzoites; assay: Rectal temperatures and fever in N. caninum-infected pregnant sheep; type: in vivo; conditions: days 5, 7 and 9 pi
[11] = test system: Toxoplasma gondii oocysts; conditions: sheep infected with T. gondii oocysts during pregnancy; ref Sánchez-Sánchez et al., 2019; cited from earlier work
[12] = test system: Neospora caninum Nc-Spain7 tachyzoites; assay: Foetal survival in pregnant sheep infected with N. caninum at mid-pregnancy; type: in vivo

SMILES: CCOc1ccc2cc(-c3nn(CC4CCN(C)CC4)c4ncnc(N)c34)ccc2c1 [BKI-1294]
- CNS crossing [1]: 30%
- bioavailability lower than BKI-1553 [1]: 30 fold
- plasma clearance [1]: high plasma clearance
- plasma protein binding (bound) [2]: 85%
- IC50 (Nc-Spain7 isolate): 270 ± 20 nM
- parasite burden in placentomes versus infected/untreated group (Neospora caninum): No significant differences
- IgG levels against N. caninum soluble antigens versus infected/untreated group ([3]; days 14, 21 and 28 pi): lower antibody response
- IgG levels against N. caninum soluble antigens versus infected/untreated group ([3]; from day 35 pi onwards): no significant differences
- safety of oral administration ([4]; N. caninum-infected pregnant sheep, oral 100 mg/kg x5): safe
- Diarrhoea, bloody stools, and behavioural disorders ([4]; oral 100 mg/kg, 5 doses every other day, pregnant sheep): not observed
- PPB in mice [5]: 85%
- safety of repeated oral administration [6]: safe, both locally and systemically
- anti-NcSAG1 IgG levels versus infected/untreated group (NcSAG1): lower anti-NcSAG1 IgG levels
- plasma protein binding (bound) [7]: 52%
- plasma protein binding (bound) [8]: 85%
- IFNγ levels versus infected/untreated group (IFNγ; day 7 pi, blood stimulated with N. caninum antigen, P < 0.0001): higher IFNγ levels
- IFNγ levels relative to infected/untreated group (IFNγ; days 14, 21 and 28 pi, not significant): approximately 10 fold
- plasma protein binding (bound) [9]: 85%
- trough plasma concentrations (BKI-1294 plasma exposure; 48 h after 1st oral dose of 100 mg/kg): 0.7 ± 0.4 µM
- trough plasma concentrations (BKI-1294 plasma exposure; 48 h after 2nd oral dose of 100 mg/kg): 0.7 ± 0.4 µM
- trough plasma concentrations (BKI-1294 plasma exposure; 48 h after 3rd oral dose of 100 mg/kg): 0.9 ± 0.5 µM
- trough plasma concentrations (BKI-1294 plasma exposure; 48 h after 4th oral dose of 100 mg/kg): 1.4 ± 1.1 µM
- trough plasma concentrations (BKI-1294 plasma exposure; 48 h after 5th oral dose of 100 mg/kg): 1.3 ± 0.8 µM
- rectal temperatures versus infected/untreated group [10]: significantly lower increase in rectal temperatures
- efficacy against abortion [11]: 71%
- efficacy against vertical transmission [11]: 53%
- median day of foetal death ([12]; G1 infected/treated (G2: 45)): 44 day pi
- foetal mortality (sheep whose foetuses died, 7 out of 8) ([12]; G1 infected/treated, same in G2 untreated): 87%
- foetal survival rate versus infected/untreated group ([12]; log-rank test): no significant differences
